Measured values published in publication PMC7523912 (ACS applied bio materials, 2019).
*: point of attachment. Palmitoyl = CCCCCCCCCCCCCCCC(=O)*

Tests used:
[1] = no reference or method printed; cited from earlier work
[2] = tested on: PDGF-BB mediated proliferation of normal human lung fibroblasts (NHLF); assay: Inhibition of PDGF-BB mediated proliferation assay; format: cell-based; conditions: PDGF-BB only samples, CyQuant
How it was run: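 NHLF at passage 3–4 were grown in DMEM with 10% FBS and 1% penicillin/streptomycin. Cells were seeded at 10,000/well, recovered overnight, then starved 6 h in 0.5% FBS. PDGF-BB was given as 1:2 serial dilutions from 100 to 1.56 ng/mL, alone or with 500 nM free aptamer, 100 μM diluent PA, or apt-PAN (500 nM aptamer-PA, 100 μM total PA). CyQuant Direct was read at 24 and 48 h, normalised to growth-factor-only wells, with three independent experiments, mean ± SD.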

[3] = target: platelet-derived growth factor-BB (UniProt P01127 82-190); assay: BLI
Chain of platelet-derived growth factor-BB (P01127 82-190): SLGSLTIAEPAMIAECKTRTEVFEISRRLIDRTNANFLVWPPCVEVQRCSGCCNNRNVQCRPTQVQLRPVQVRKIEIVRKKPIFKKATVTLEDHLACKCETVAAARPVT

Molecule | isoelectric point [1] | increase in total DNA, after 48 hours [2] | koff [3] [s⁻¹] | kon [3] [M⁻¹ s⁻¹]
PDGF-BB: Platelet derived growth factor-BB | 9.8 | more than two-fold | – | –
Palmitoyl-VVVAAAEEE-NH2 [diluent peptide amphiphile (palmitoyl-V3A3E3), as self-assembled nanofibers] | – | – | 0.000498 | 1080
